# TRPC6 activator = activates the mouse TRPC6 cation channel. 0.13% of 310,000 active. HEK293-TRPC6 membrane potential dye fluorescence; hits give high values. AID 2550. Q61143. B-score at 10 µM;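 active = B-score of the integrated fluorescence ratio above library mean plus 3 SD, and starting fluorescence ratio within library mean plus 5 SD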;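 also: higher score means more depolarization so channel activation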
# TRPC4 PAM = TRPC4 (mouse) allosteric potentiation; 0.42% of 310,000 active; B-score at 10 µM; HEK293 TRPC4beta/mu-opioid, DAMGO EC20, Fluo-4 Ca2+ flux; hits give high values;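 active = B-score of calcium response area above 5 SD of library B-scores, with initial fluorescence ratio within 5 SD of library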;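 also: B-score of integrated fluorescence ratio over time as area under calcium response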
# Target sequence (Q9QUQ5 whole entry, looked up): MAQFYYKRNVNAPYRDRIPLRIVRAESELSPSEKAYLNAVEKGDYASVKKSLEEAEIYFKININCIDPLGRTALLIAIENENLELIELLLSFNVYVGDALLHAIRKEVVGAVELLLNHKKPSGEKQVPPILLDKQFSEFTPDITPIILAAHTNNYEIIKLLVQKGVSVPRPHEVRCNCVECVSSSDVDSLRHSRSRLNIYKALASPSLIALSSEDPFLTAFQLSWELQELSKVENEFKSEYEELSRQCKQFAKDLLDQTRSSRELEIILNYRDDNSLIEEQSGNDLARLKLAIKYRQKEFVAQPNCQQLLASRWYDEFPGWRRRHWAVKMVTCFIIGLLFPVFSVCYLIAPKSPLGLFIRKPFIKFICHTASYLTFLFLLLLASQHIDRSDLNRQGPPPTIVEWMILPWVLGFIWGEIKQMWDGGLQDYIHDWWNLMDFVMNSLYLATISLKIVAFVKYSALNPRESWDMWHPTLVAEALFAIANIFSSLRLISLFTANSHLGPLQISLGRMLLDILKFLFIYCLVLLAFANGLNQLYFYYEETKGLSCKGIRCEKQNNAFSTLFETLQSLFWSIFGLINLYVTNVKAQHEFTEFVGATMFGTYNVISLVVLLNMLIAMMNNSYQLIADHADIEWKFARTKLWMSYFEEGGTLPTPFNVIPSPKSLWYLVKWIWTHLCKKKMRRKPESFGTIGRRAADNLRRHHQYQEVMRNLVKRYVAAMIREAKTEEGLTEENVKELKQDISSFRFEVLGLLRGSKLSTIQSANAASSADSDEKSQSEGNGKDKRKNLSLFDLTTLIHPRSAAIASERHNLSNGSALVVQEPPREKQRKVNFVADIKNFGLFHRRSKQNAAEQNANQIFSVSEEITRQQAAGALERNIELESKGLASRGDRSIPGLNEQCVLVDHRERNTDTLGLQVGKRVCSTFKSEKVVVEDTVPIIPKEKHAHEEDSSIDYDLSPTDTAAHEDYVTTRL
# TRPC4 agonist = TRPC4 (mouse) channel activation | AID 2237 | HEK293 TRPC4beta/mu-opioid, Fluo4 calcium fluorescence; hits give high values | Q9QUQ5 | B-score at 10 µM | 0.49% of 310,000 active;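 active = B-score above 5 SD of library B-scores, and initial fluorescence ratio not above library mean plus 5 SD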;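 also: positive B-score marks a calcium rise read as TRPC4 activation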
#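 Material: HEK293 stable line with TRPC4beta plus mu-opioid receptor; technique: Fluo4 calcium-sensitive dye fluorescence, kinetic, 1 Hz baseline; timing: Fluo4 dye loading 45 min at room temperature, 110 s recording; controls: assay buffer as low control, maximal DAMGO as high control; read-out: integrated baseline-normalised fluorescence ratio, converted to per-well B score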
# TRPC6 inh = mouse TRPC6 channel inhibition; Q61143; HEK293-TRPC6, membrane potential dye, ACh-evoked depolarization; hits give low values; B-score at 10 µM; 1.1% of 310,000 active;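 active = B-score under library mean minus 3 SD, initial fluorescence not abnormally high, positive integrated signal ratio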;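 also: B-score derived from integrated fluorescence ratio over the kinetic read; more negative B-score means stronger inhibition of depolarization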
# TRPC4 block = inhibitors of mouse TRPC4 channel; AID 2247; B-score at 10 µM; HEK293 TRPC4beta/mu-opioid, DAMGO-evoked Fluo4 calcium flux; hits give low values; 0.39% of 300,000 active; Q9QUQ5;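 active = B-score over 3 SD under the library average, no early fluorescence shift, positive overall ratio signal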
#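 Test system – stable TRPC4beta/mu-opioid receptor HEK293 cells · Probe or stimulus – DAMGO, a submaximal dose followed by a maximal one · Dosing – one concentration per compound · Signal – Fluo4 calcium fluorescence by kinetic imaging, 5 s 1 Hz baseline · Evaluation – per-well B score of integrated baseline-normalized Fluo4 ratio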
# * marks the source's active call; other numbers are inactive results; i = inactive. A selection: hits, their analogues and other compounds. The true share with any hit is near 2.3%.
SMILES,TRPC6 activator,TRPC4 PAM,TRPC4 agonist,TRPC6 inh,TRPC4 block
CCOc1ccc(-c2nc(CSCC(=O)NCc3ccco3)c(C)o2)cc1,12*,i,i,i,i
Cc1cc(-c2ccc(NC(=O)[C@@H]3CCCC[C@@H]3C(=O)O)c(C)c2)ccc1NC(=O)[C@@H]1CCCC[C@@H]1C(=O)O,i,i,i,i,i
CCOC(=O)N1CCN(C(=O)c2cccc(NS(=O)(=O)c3ccc(F)c(F)c3)c2)CC1,i,i,i,i,i
COc1ccc(C2C(C(=O)N3CCN(C)CC3)c3cc(OC)c(OC)cc3C(=O)N2C)cc1 (configuration not stated),i,i,i,i,i
c1ccc(-c2nc(NCc3ccco3)c3ccccc3n2)nc1,i,i,i,i,-6*
Cn1nnnc1SCCNCc1ccccc1OCc1ccc(Cl)cc1,i,i,i,i,-7*
CCn1nnnc1NC(=O)c1cc(Cl)c(OC)c(Cl)c1,i,i,i,i,i
C#CCOc1ccccc1/C=N/NC(=O)c1ccccc1OCc1ccccc1,i,i,i,i,i
CCN(CC)CCN(C(=O)c1ccccc1OC)c1nc2ccc(F)cc2s1,i,i,i,i,-6*
Cc1ccc(-c2nn(-c3ccccc3)cc2CO)cc1,i,i,i,i,i
COc1cc2c(cc1OC)C(C)N(C(=O)C(NC(=O)c1ccccc1)C(C)C)CC2 (configuration not stated),i,i,96*,i,i
CN(C)CCCN(C(=O)c1ccc(S(=O)(=O)N2CCCCCC2)cc1)c1nc2ccc(F)cc2s1,i,i,336*,i,i
CC(C)Cn1c(-c2csc(C(C)C)c2)n[nH]c1=S,i,13*,i,i,i
OCc1ccccc1OCCCOc1cccc2cccnc12,i,i,i,i,i
COc1cc(/C=C2\C(=O)N(c3ccc(NC(C)=O)cc3)N=C2c2ccccc2)ccc1O,i,15*,i,i,i
CN(C)C(CNC(=S)Nc1cccc(Cl)c1)c1cccnc1 (configuration not stated),i,i,93*,i,i
Brc1ccc2[nH]c3c(NCc4ccccn4)ncnc3c2c1,i,i,61*,i,i
O=C(NC(=S)N1CCCCC1)C12CC3CC(CC(C3)C1)C2,i,i,i,i,i
CN1CCN(c2ccc(NC(=O)c3ccc(Br)o3)cc2)CC1,i,i,i,i,-7*
Cc1cccc(N(Cc2ccccc2)C(=O)CSC(C)C(=O)Nc2cc(C)on2)c1 (configuration not stated),i,i,i,i,-6*
NN=C1c2cc([N+](=O)[O-])ccc2-c2ccc([N+](=O)[O-])cc21,i,18*,i,i,i
CC1CCc2c(C(=O)N3CCN(S(=O)(=O)c4cccs4)CC3)csc2C1 (configuration not stated),i,29*,i,i,i
CN(CCc1ccccn1)S(=O)(=O)c1ccccc1F,i,i,79*,i,i
O=C(NCCS(=O)(=O)N1CCN(c2ccccc2F)CC1)c1ccc2c(c1)OCO2,i,i,i,i,i
O=C(Nc1cccc(Cl)c1Cl)C1CCN(C(=O)c2cccs2)CC1,i,i,i,i,i
SMILES,TRPC6 activator,TRPC4 PAM,TRPC4 agonist,TRPC6 inh,TRPC4 block
Cc1cc(Cl)cc(C)c1OCCCCn1ccnc1,i,i,106*,i,i
CCN(CC)CCNC(=O)c1ccc(NC(=O)c2ccc(S(=O)(=O)N3CCCCCC3)cc2)cc1,i,i,i,i,i
CCOC(=O)c1ccccc1NC(=O)COC(=O)CC1CCCCC1,i,i,i,i,i
CC(C)(C)c1cc(Cl)ccc1OCCn1ccnc1,i,42*,63*,i,i
O=C(C1CCN(CC2CC=CCC2)CC1)N(CCc1ccccc1)Cc1ccccc1 (configuration not stated),i,i,i,i,-5*
Cc1ccc(-n2c3nc(=O)[nH]c(=O)c-3cc3cc([N+](=O)[O-])ccc32)cc1C,i,10*,i,i,i

# From PubChem BioAssay
